ChEMBL document CHEMBL5370595, “Development of Iodinated Indocyanine Green Analogs as a Strategy for Targeted Therapy of Liver Cancer” (ACS Med Chem Lett, 2023)

Columns and labels:
[1] = Drug uptake in human Huh-7 cells assessed as increase in mean fluorescence intensity at 10 uM incubated for 1 hr by flow cytometry analysis; assay type: ADME, cell-based; conditions: huh-7, 1 h
Summary of the method: (§1)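 Flow cytometry of cells exposed to 10 μM compound for 1 h, read as mean fluorescence intensity. Cell lines were OATP1B3-overexpressing HEK-293T (lentiviral transduction, MOI 10), parental HEK-293T, Hep3B, HepG2 and Huh-7.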

[2] = Drug uptake in HEK293T cells expressing OATP1B3 assessed as increase in mean fluorescence intensity at 10 uM incubated for 1 hr by flow cytometry analysis; assay type: ADME, cell-based; conditions: human, hek-293t; summary of the method: as §1
[3] = Drug uptake in human HepG2 cells assessed as increase in mean fluorescence intensity at 10 uM incubated for 1 hr by flow cytometry analysis; assay type: ADME, cell-based; conditions: hepg2, 1 h; summary of the method: as §1
[4] = Drug uptake in human Hep3B cells assessed as increase in mean fluorescence intensity at 10 uM incubated for 1 hr by flow cytometry analysis; assay type: ADME, cell-based; conditions: hep 3b2, 1 h; summary of the method: as §1
[5] = Drug uptake in parent HEK293T cells assessed as increase in mean fluorescence intensity at 10 uM incubated for 1 hr by flow cytometry analysis; assay type: ADME, cell-based; conditions: human, hek-293t; summary of the method: as §1
[6] = Drug uptake in human HepG2 at 10 uM incubated for 1 hr by DAPI staining based flow cytometry analysis; assay type: ADME, cell-based; conditions: hepg2, 1 h
[7] = Drug uptake in parent HEK293T cells by DAPI staining based confocal fluorescence microscopy analysis; assay type: ADME, cell-based; conditions: human, hek-293t
[8] = Drug uptake in human SH-SY5Y cells assessed as increase in fluorescence signal at 10 to 25 uM incubated for 1 hr by confocal fluorescence microscopy based analysis; assay type: ADME, cell-based; conditions: dose 10-25 µM
[9] = Drug uptake in HEK293T cells expressing OATP1B3 at 10 uM incubated for 1 hr by DAPI staining based flow cytometry analysis; assay type: ADME, cell-based; conditions: human, hek-293t
[10] = Drug uptake in human HB17 cells assessed as increase in fluorescence signal at 10 to 25 uM incubated for 1 hr by confocal fluorescence microscopy based analysis; assay type: ADME, cell-based; conditions: hb17, 1 h, dose 10-25 µM
[11] = Ratio of drug concentration in athymic nude mouse tumor to liver xenografted with human Huh-7 cells assessed as tumor to liver ratio at 2 mg/kg measured after 48 hrs post injection by IVIS Lumina imaging system; assay type: ADME, organism-based; conditions: in vivo
Summary of the method: (§2)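 Tumor-to-liver ratio was calculated from ex vivo fluorescence of excised tumors and livers at 48 h after 2 mg/kg intravenous dosing in xenograft-bearing female athymic nude mice.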

[12] = Ratio of drug concentration in athymic nude mouse tumor to liver xenografted with human Hep3B cells assessed as tumor to liver ratio at 2 mg/kg measured after 48 hrs post injection by IVIS Lumina imaging system; assay type: ADME, organism-based; conditions: in vivo; summary of the method: as §2
[13] = Drug uptake in parent HEK293T cells at 10 uM incubated for 1 hr by DAPI staining based flow cytometry analysis; assay type: ADME, cell-based; conditions: human, hek-293t
[14] = Drug uptake in tumor of athymic nude mouse xenografted with human Hep3B cells assessed as tumor to background ratio at 2 mg/kg, iv measured after 4 to 48 hrs by IVIS Lumina imaging system; assay type: ADME, organism-based, Neoplasm, Hep 3B2; conditions: in vivo, time 4-48 hrs
[15] = Drug uptake in human HepG2 cells assessed as increase in fluorescence signal at 25 uM incubated for 1 hr by flow cytometry based analysis; assay type: ADME, cell-based; conditions: hepg2, 1 h
[16] = Drug uptake in human HepG2 cells assessed as increase in fluorescence signal at 10 to 25 uM incubated for 1 hr by confocal fluorescence microscopy based analysis; assay type: ADME, cell-based; conditions: hepg2, 1 h, dose 10-25 µM
[17] = Drug uptake in human HepG2 cells expressing OATP1B3 by DAPI staining based confocal fluorescence microscopy analysis; assay type: ADME, cell-based
[18] = Drug uptake in human SH-SY5Y cells assessed as increase in fluorescence signal at 25 uM incubated for 1 hr by flow cytometry based analysis; assay type: ADME, cell-based
[19] = Drug uptake tumor of in athymic nude mouse xenografted with human Huh-7 cells assessed as tumor to background ratio at 2 mg/kg, iv measured after 4 to 48 hrs by IVIS Lumina imaging system; assay type: ADME, organism-based, Neoplasm; conditions: in vivo, time 4-48 hrs
[20] = Drug uptake in human Hep3B at 10 uM incubated for 1 hr by DAPI staining based flow cytometry analysis; assay type: ADME, cell-based; conditions: hep 3b2, 1 h
[21] = Drug uptake in human Hep3B cells expressing OATP1B3 by DAPI staining based confocal fluorescence microscopy analysis; assay type: ADME, cell-based; conditions: hep 3b2
[22] = Drug uptake in human HB17 cells assessed as increase in fluorescence signal at 25 uM incubated for 1 hr by flow cytometry based analysis; assay type: ADME, cell-based; conditions: hb17, 1 h
[23] = Drug uptake in HEK293T cells expressing OATP1B3 by DAPI staining based confocal fluorescence microscopy analysis; assay type: ADME, cell-based; conditions: human, hek-293t
[24] = Drug uptake in liver of mouse xenografted with HB66 PDX model assessed as increase in fluorescence signal at 10 mg/kg, iv measured after 72 hrs post injection by IVIS Lumina imaging system; assay type: ADME, organism-based; conditions: in vivo
Summary of the method: (§3)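 Mice with orthotopic HB52 or HB66 hepatoblastoma PDX tumors, and non-tumor-bearing mice, received 10 mg/kg intravenously. Tumor growth was followed by MRI. Mice were imaged by IVIS at 24, 48 and 72 h, then tumors, livers and lungs were analysed ex vivo at 72 h, n = 1.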

[25] = Drug uptake in liver of mouse xenografted with HB52 PDX model assessed as increase in fluorescence signal at 10 mg/kg, iv measured after 72 hrs post injection by IVIS Lumina imaging system; assay type: ADME, organism-based; conditions: in vivo; summary of the method: as §3
[26] = Drug uptake in tumor of mouse xenografted with HB52 PDX model assessed as increase in fluorescence signal at 10 mg/kg, iv measured after 72 hrs post injection by IVIS Lumina imaging system; assay type: ADME, organism-based, Neoplasm; conditions: in vivo; summary of the method: as §3
[27] = Drug uptake in lung of non-tumor bearing mouse assessed as increase in fluorescence signal at 10 mg/kg, iv measured after 72 hrs post injection by IVIS Lumina imaging system; assay type: ADME, organism-based; conditions: in vivo; summary of the method: as §3
[28] = Drug uptake in liver of athymic nude mouse xenografted with human Hep3B cells assessed as increase in liver signal at 2 mg/kg, iv measured after 48 hrs post injection by IVIS Lumina imaging system; assay type: ADME, organism-based, Hep 3B2; conditions: in vivo
Summary of the method: (§4)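 Female athymic nude mice bearing Hep3B or Huh-7 tumors received 2 mg/kg intravenously. They were imaged by IVIS at 4, 24 and 48 h. Tumors and livers were excised at 48 h for ex vivo fluorescence, with background taken from the neck signal.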

[29] = Drug uptake in tumor of athymic nude mouse xenografted with human Hep3B cells assessed as increase in tumor signal at 2 mg/kg, iv measured after 48 hrs post injection by IVIS Lumina imaging system; assay type: ADME, organism-based, Neoplasm, Hep 3B2; conditions: in vivo; summary of the method: as §4
[30] = Drug uptake in tumor of athymic nude mouse xenografted with human Huh-7 cells assessed as increase in tumor signal at 2 mg/kg, iv measured after 48 hrs post injection by IVIS Lumina imaging system; assay type: ADME, organism-based, Neoplasm; conditions: in vivo; summary of the method: as §4
[31] = Drug uptake in athymic nude mouse liver xenografted with human Huh-7 cells assessed as increase in liver signal at 2 mg/kg, iv measured after 48 hrs post injection by IVIS Lumina imaging system; assay type: ADME, organism-based; conditions: in vivo; summary of the method: as §4
[32] = Drug uptake in tumor of mouse xenografted with HB66 PDX model assessed as increase in fluorescence signal at 10 mg/kg, iv measured after 72 hrs post injection by IVIS Lumina imaging system; assay type: ADME, organism-based, Neoplasm; conditions: in vivo; summary of the method: as §3

Drug uptake [1] | Drug uptake [2] | Drug uptake [3] | Drug uptake [4] | Drug uptake [5] | Drug uptake [8] | Drug uptake [10] | Ratio [11] | Ratio [12] | Ratio [14] | Drug uptake [15] | Drug uptake [16] | Drug uptake [18] | Ratio [19] | Drug uptake [22] | Structure (SMILES) | further results
Active | Active | Active | Active | Active | – | – | – | – | – | – | – | – | – | – | CC1(C)C(/C=C/C=C/C=C/C=C2/N(CCCCS(=O)(=O)[O-])c3ccc(I)cc3C2(C)C)=[N+](CCCCS(=O)(=O)[O-])c2ccc(I)cc21.[Na+] | –
Active | Active | Active | Active | Active | – | – | – | – | – | – | – | – | – | – | CC1(C)C(/C=C/C=C/C=C/C=C2/N(CCCCS(=O)(=O)[O-])c3cc(I)ccc3C2(C)C)=[N+](CCCCS(=O)(=O)[O-])c2cc(I)ccc21.[Na+] | –

Further lines, the molecule ahead of its results:

Structure (SMILES) | Drug uptake [1] | Drug uptake [2] | Drug uptake [3] | Drug uptake [4] | Drug uptake [5] | Drug uptake [8] | Drug uptake [10] | Ratio [11] | Ratio [12] | Ratio [14] | Drug uptake [15] | Drug uptake [16] | Drug uptake [18] | Ratio [19] | Drug uptake [22] | further results
CC1(C)C(/C=C/C=C/C=C/C=C2/N(CCCCS(=O)(=O)[O-])c3cccc(I)c3C2(C)C)=[N+](CCCCS(=O)(=O)[O-])c2ccc3ccccc3c21.[Na+] | Active | Active | Active | Active | Active | – | – | – | – | – | – | – | – | – | – | –
CC1(C)C(/C=C/C=C/C=C/C=C2/N(CCCCS(=O)(=O)[O-])c3ccc4ccccc4c3C2(C)C)=[N+](CCCCS(=O)(=O)[O-])c2ccc3ccccc3c21.[Na+] [INDOCYANINE GREEN] | – | – | – | – | – | Not Active | Active | 2 | 3 | 2 | Active | Active | Not Active | 2 | Active | Drug uptake [6]: Active; Drug uptake [7]: Active; Drug uptake [9]: Active; Drug uptake [13]: Active; Drug uptake [17]: Active; Drug uptake [20]: Active; Drug uptake [21]: Active; Drug uptake [23]: Active
CC1(C)C(/C=C/C=C/C=C/C=C2/N(CCCCS(=O)(=O)[O-])c3cccc(I)c3C2(C)C)=[N+](CCCCS(=O)(=O)[O-])c2cccc(I)c21.[Na+] | Active | Active | Active | Active | Active | Not Active | Active | 2 | 3 | 5 | Active | Active | Not Active | 2 | Active | Drug uptake [24]: Not Active; Drug uptake [25]: Not Active; Drug uptake [26]: Active; Drug uptake [27]: Not Active; Drug uptake [28]: Active; Drug uptake [29]: Active; Drug uptake [30]: Active; Drug uptake [31]: Active; Drug uptake [32]: Active
